The source made the active and inactive calls. No cut-off for these calls is given here.
Legend:
Blood [1] = experiment: Inhibition of […]-induced LTB4 synthesis in mouse whole blood after 4 hrs; format: functional, tissue-based
Cytochrome P450 2D6 = Cytochrome P450 2D6 (Homo sapiens, UniProt P10635); experiment: Inhibition of CYP2D6; format: ADME
Cytochrome P450 2C9 = Cytochrome P450 2C9 (Homo sapiens, UniProt P11712); experiment: Inhibition of CYP2C9; format: ADME
Mus musculus [2] = experiment: Inhibition of arachidonic acid-induced cysteinyl leukotriene production in topically dosed mouse at 1 to 10%; format: functional, organism-based
[3] = biological target: T1, Arachidonate 5-lipoxygenase-activating protein (Homo sapiens, UniProt P20292); experiment: Binding affinity to FLAP in human PMN by radioligand displacement assay
T1 sequence (P20292 whole entry): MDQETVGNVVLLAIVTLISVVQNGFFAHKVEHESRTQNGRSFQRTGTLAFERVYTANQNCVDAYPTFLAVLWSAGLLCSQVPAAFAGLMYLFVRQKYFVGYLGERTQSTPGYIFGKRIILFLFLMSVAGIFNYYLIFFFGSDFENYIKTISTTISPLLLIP
Method in brief: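 Tritiated-ligand displacement from FLAP-containing membranes; IC50, n = 6.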

Blood [4] = experiment: Inhibition of […]-induced LTB4 synthesis in mouse whole blood after 15 mins; format: functional, tissue-based; conditions: 0.25 h
Rattus norvegicus [5] = experiment: Skin irritant activity in abraded rat skin model at 10 mg/mL (2 mL), topical after 72 hrs; conditions: in vivo
Blood [6] = experiment: Inhibition of […]-induced LTB4 synthesis in rat whole blood after 15 mins; format: functional, tissue-based; conditions: 0.25 h
Mus musculus [7] = experiment: Inhibition of arachidonic acid-induced ear edema in topically dosed mouse at 1 to 10%; format: functional, organism-based
Mus musculus [8] = experiment: Inhibition of arachidonic acid-induced LTB4 production in topically dosed mouse at 1 to 10%; format: functional, organism-based
Rattus norvegicus [9] = experiment: Skin irritant activity in abraded rat skin model at 10 mg/mL (2 mL), topical after 72 hrs; conditions: in vivo; remark: listed apart in the source
Rattus norvegicus [10] = experiment: Skin irritant activity in abraded rat skin model treated topically after 72 hrs; format: ADME, organism-based; conditions: in vivo, topical_or_ocular
Method in brief: (§1)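 Healthy male rats shaved and skin abraded; 2 mL of 10 mg/mL solution in topical vehicle applied over 20% of body area, occluded 24 h, site then cleaned. Draize scoring for erythema/edema and body weight followed over 72 h.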

[11] = Solubility of the compound in transcutol; format: physicochemical
Mus musculus [12] = experiment: Inhibition of arachidonic acid-induced cysteinyl leukotriene production in topically dosed mouse at 0.1%; format: functional
Method in brief: (§2)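 AA (4 mg/ear in ethanol) applied topically to mouse ear, compound applied topically at 0.01% or 0.1%. After 30 min, 6 mm ear punches weighed and assayed for CysLTs and LTB4. n = 3/group; means ± SEM; ANOVA with Dunnett's post hoc test, or t-test, versus vehicle.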

Blood [13] = experiment: Inhibition of […]-induced LTB4 synthesis in rat whole blood after 4 hrs; format: functional, tissue-based
Mus musculus [14] = experiment: Inhibition of arachidonic acid-induced LTB4 production in topically dosed mouse ear; format: functional, organism-based; method in brief: as §2
Blood [15] = experiment: Inhibition of […]-induced LTB4 synthesis in human whole blood after 5 hrs; format: functional, tissue-based
[16] = Solubility of the compound in water; format: physicochemical; conditions: buffer
Mus musculus [17] = experiment: Inhibition of arachidonic acid-induced ear edema in mouse at 30 mg/kg, po administered 4 hrs before arachidonic acid challenge; format: functional
Method in brief: (§3)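 Mice given 30 mg/kg orally in 0.5% methocel 4 h before AA (4 mg in 40 µL ethanol) on one ear, ethanol alone on the other. After 30 min, 6 mm punches weighed and assayed for LTB4 and CysLTs. n = 3/group; means ± SEM; two-tailed t-test versus vehicle.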

[18] = Inhibition of […]-induced LTB4 synthesis in human leukocytes; format: functional, cell-based; conditions: Leukocyte
Method in brief: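 Human leukocytes stimulated with calcium ionophore […]; LTB4 synthesis measured; IC50.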

Cytochrome P450 3A4 = Cytochrome P450 3A4 (Homo sapiens, UniProt P08684); experiment: Inhibition of CYP3A4; format: ADME
Cytochrome P450 3A4, sequence (P08684 whole entry): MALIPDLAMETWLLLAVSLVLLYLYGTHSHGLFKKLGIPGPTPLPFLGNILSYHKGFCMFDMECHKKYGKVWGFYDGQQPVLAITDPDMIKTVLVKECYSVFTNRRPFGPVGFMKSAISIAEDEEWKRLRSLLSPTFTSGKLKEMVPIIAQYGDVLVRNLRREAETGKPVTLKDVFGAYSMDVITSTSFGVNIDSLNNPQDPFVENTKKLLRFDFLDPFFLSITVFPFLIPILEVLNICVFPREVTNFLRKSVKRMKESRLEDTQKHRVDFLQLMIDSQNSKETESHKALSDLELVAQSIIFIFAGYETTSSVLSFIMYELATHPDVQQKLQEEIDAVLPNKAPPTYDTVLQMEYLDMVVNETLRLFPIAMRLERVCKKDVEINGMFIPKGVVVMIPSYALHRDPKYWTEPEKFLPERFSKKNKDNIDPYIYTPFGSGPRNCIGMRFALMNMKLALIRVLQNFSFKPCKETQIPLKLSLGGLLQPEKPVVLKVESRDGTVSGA

[19] = Terminal half life in rat at 1 mg/kg, iv; format: ADME, organism-based; parameters: dose 1 mg/kg, route intravenous; conditions: in vivo, read-out: beta t1/2 (converted)
Method in brief: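 Rat given 1 mg/kg intravenously in 10% EtOH/40% PEG400/50% water; plasma concentration–time profile used for terminal half-life.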

Blood [20] = experiment: Inhibition of […]-induced LTB4 synthesis in human whole blood after 15 mins; format: functional, tissue-based; conditions: 0.25 h
Mus musculus [21] = experiment: Inhibition of arachidonic acid-induced LTB4 production in topically dosed mouse at 0.1%; format: functional; method in brief: as §2
Mus musculus [22] = experiment: Inhibition of arachidonic acid-induced cysteinyl leukotriene production in topically dosed mouse ear; format: functional, organism-based; method in brief: as §2
Mus musculus [23] = experiment: Inhibition of arachidonic acid-induced LTB4 production in mouse ear at 30 mg/kg, po administered 4 hrs before arachidonic acid challenge; format: functional; method in brief: as §3
[24] = Drug level in mouse plasma at 30 mg/kg, po after 4.5 hrs; conditions: read-out: Drug uptake
Rattus norvegicus [25] = species: Rattus norvegicus; experiment: Toxicity in rat assessed as change in body weight after 72 hrs; format: organism-based; conditions: in vivo; method in brief: as §1
[26] = biological target: T2, Prostaglandin G/H synthase 2 (Homo sapiens, UniProt P35354); experiment: Inhibition of COX2
T2 sequence (P35354 whole entry): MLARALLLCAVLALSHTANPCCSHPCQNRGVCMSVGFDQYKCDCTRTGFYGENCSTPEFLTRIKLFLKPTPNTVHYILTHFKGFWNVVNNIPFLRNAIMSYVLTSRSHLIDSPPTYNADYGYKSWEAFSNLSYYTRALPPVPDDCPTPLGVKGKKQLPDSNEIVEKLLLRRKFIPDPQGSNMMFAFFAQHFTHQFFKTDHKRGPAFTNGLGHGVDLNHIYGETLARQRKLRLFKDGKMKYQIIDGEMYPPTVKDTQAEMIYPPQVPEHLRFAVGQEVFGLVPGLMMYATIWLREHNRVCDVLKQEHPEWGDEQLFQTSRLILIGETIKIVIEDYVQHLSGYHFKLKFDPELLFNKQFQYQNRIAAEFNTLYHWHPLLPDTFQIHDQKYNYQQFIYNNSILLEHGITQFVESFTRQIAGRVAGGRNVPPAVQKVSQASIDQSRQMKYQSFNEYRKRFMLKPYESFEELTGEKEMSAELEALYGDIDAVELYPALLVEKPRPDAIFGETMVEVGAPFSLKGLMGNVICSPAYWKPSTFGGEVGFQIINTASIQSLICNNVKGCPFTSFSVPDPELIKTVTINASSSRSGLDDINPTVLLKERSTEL

[27] = biological target: Prostaglandin G/H synthase 1 (Homo sapiens, UniProt P23219); experiment: Inhibition of COX1
Prostaglandin G/H synthase 1, sequence (P23219 whole entry): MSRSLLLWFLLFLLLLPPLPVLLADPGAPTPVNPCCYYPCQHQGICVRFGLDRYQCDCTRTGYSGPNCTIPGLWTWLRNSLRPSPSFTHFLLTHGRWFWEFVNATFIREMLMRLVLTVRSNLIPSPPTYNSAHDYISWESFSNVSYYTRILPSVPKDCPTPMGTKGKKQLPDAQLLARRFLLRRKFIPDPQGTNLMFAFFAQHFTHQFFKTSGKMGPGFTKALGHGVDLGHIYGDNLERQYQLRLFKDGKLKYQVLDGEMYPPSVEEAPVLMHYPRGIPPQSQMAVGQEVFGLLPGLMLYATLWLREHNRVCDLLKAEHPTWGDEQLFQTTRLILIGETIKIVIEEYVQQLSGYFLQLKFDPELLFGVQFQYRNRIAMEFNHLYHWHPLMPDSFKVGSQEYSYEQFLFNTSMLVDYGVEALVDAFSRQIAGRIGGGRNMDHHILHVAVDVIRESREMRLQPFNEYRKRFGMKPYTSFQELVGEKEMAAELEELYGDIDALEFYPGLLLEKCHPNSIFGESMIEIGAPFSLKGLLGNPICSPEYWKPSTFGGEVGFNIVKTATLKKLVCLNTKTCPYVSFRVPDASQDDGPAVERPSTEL

Mus musculus [28] = experiment: Inhibition of arachidonic acid-induced ear edema in topically dosed mouse at 0.1%; format: functional; method in brief: as §2
[29] = Solubility of the compound in propylene glycol; format: physicochemical
Mus musculus [30] = experiment: Inhibition of arachidonic acid-induced cysteinyl leukotriene production in mouse ear at 30 mg/kg, po administered 4 hrs before arachidonic acid challenge; format: functional; method in brief: as §3

Cytochrome P450 2D6, sequence (P10635 whole entry): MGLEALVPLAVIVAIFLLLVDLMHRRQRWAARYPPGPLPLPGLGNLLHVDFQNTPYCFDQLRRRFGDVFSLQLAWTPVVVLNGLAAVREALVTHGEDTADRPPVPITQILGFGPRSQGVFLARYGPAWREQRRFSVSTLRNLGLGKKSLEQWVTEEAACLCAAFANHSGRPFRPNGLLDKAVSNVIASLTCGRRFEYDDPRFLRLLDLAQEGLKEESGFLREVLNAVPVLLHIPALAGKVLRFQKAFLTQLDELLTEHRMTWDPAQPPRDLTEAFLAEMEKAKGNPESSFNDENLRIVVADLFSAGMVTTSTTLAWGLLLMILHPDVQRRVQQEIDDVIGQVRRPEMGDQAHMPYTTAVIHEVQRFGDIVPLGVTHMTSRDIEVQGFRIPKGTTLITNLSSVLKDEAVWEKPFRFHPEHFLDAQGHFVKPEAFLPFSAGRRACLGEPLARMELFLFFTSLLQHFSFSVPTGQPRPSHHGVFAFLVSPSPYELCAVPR
Cytochrome P450 2C9, sequence (P11712 whole entry): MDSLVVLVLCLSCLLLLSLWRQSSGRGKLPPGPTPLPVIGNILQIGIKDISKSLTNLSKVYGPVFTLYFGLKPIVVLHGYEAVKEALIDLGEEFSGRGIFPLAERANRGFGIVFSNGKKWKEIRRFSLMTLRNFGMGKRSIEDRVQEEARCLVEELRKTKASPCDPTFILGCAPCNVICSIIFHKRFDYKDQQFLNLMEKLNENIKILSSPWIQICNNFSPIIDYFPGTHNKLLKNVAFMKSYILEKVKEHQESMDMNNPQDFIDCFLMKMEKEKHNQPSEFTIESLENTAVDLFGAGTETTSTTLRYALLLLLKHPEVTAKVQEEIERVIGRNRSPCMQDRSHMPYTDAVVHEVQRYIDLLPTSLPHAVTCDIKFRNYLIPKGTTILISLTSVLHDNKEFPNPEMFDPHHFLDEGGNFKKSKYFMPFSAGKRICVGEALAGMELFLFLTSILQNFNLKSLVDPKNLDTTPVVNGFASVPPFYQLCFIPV

## COc1cnc(-c2ccc(Cn3c(CC(C)(C)C(=O)[O-])c(SC(C)(C)C)c4cc(OCc5ccc(C)cn5)ccc43)cc2)nc1.[Na+]
Blood [1]
  IC50: 4 nM
Cytochrome P450 2D6
  IC50: > 30 µM
Cytochrome P450 2C9
  IC50: 4.5 µM
Mus musculus [2]
  inhibition: inactive
[3]
  IC50: 2 nM
Blood [4]
  IC50: 26 nM
Rattus norvegicus [5]
  Activity: Non-toxic
Blood [6]
  IC50: 78 nM
Mus musculus [7]
  inhibition: inactive
Mus musculus [8]
  inhibition: inactive
Rattus norvegicus [9]
  Activity: Non-toxic
Rattus norvegicus [10]
  Activity: Non-toxic
[11]
  solubility: 15%
Mus musculus [12]
  inhibition (INH): 37%
Blood [13]
  IC50: 11 nM
Mus musculus [14]
  inhibition: Dose-dependent effect
Blood [15]
  IC50: 81 nM
[16]
  solubility: 10%
Mus musculus [17]
  inhibition in vivo at 30 mg/kg: 65%
[18]
  IC50: 0.6 nM
Cytochrome P450 3A4
  IC50: 8.8 µM
[19]
  half-life: 120 min
Blood [20]
  IC50: 161 nM
Mus musculus [21]
  inhibition (INH): 55%
Mus musculus [22]
  inhibition: Dose-dependent effect
Mus musculus [23]
  inhibition in vivo at 30 mg/kg: 33%
[24]
  concentration at 4.5 h: 1500 nM
Rattus norvegicus [25]
  Activity: Non-toxic
[26]
  IC50: > 100 µM
[27]
  IC50: > 100 µM
Mus musculus [28]
  inhibition (INH): 61%
[29]
  solubility: 75%
Mus musculus [30]
  inhibition in vivo at 30 mg/kg: 57%

From ChEMBL document CHEMBL1208689, “5-Lipoxygenase-activating protein inhibitors. Part 3: 3-{3-tert-Butylsulfanyl-1-[4-(5-methoxy-pyrimidin-2-yl)-benzyl]-5-(5-methyl-pyridin-2-ylmethoxy)-1H-indol-2-yl]-2,2-dimethyl-propionic acid (AM643)-A potent FLAP inhibitor suitable for topical administration” (Bioorg Med Chem Lett, 2010)
